Measured values from different studies.
Each line is one published result; the experiments were not run side by side.
EIF2AK4 S808G C-terminal kinase domain: eIF-2-alpha kinase GCN2, C-terminal kinase domain (EIF2AK4, Homo sapiens, UniProt Q9P2K8, S808G)
EIF2AK4 S808G: eIF-2-alpha kinase GCN2 (EIF2AK4, Homo sapiens, UniProt Q9P2K8, S808G)

C[C@@H](c1ccc(-n2cnc3c(N)ncnc32)cc1)N1CCc2nn(C)c(Cc3ccccc3)c2C1=O — remaining binding (EIF2AK4 S808G C-terminal kinase domain; binding; competition with immobilised ligand; 0.1 µM): 98%
O=S(=O)(NC1CCC(c2cc(F)ccc2F)(S(=O)(=O)c2ccc(Cl)cc2)CC1)C(F)(F)F (centres unmarked) — remaining binding (EIF2AK4 S808G C-terminal kinase domain; cell-free assay; competition with immobilised ligand; 1 µM): 100%
C[C@H]1CCN(c2nccc(-c3cnn4ncccc34)n2)C1 — remaining binding (EIF2AK4 S808G; binding; 1 µM): 100%
FC(F)(F)Oc1cccc(-c2cnc3ccc(-c4ccncc4)nn23)c1 — remaining binding (EIF2AK4 S808G; binding; competition with immobilised ligand; 5 µM): 35%
CCCOc1ccc([C@@H]2[C@@H](C(=O)O)[C@H](c3ccc4c(c3)OCO4)CN2CC(=O)Nc2c(CC)cccc2CC)cc1 — remaining binding (EIF2AK4 S808G C-terminal kinase domain; cell-free assay; competition with immobilised ligand; 1 µM): 100%
CN(C)c1nccc(-c2cnc3ncccn23)n1 — remaining binding (EIF2AK4 S808G; binding; 1 µM): 99%
CC(=O)N1CCC(c2ccc(C(=O)NC3=NCCN3)cc2C(F)(F)F)CC1 — remaining binding (EIF2AK4 S808G C-terminal kinase domain; cell-free assay; competition with immobilised ligand; 1 µM): 52%
CN1CCN(c2ccc(Nc3nccc(-c4cccc([N+](=O)[O-])c4)n3)cc2C(F)(F)F)CC1 — remaining binding (EIF2AK4 S808G; binding; 10 µM): 0.2%
C[C@H](NC(=O)c1cnc2n1[C@](C)(Cc1ccc(C#N)cc1)C(=O)N2c1cc(Cl)c(F)c(Cl)c1)C(=O)NC1(c2ccccn2)CC1 — remaining binding (EIF2AK4 S808G C-terminal kinase domain; cell-free assay; competition with immobilised ligand; 1 µM): 100%
O=C(c1ccc(Nc2ncc(Cl)c(-c3ccc(Cl)s3)n2)cc1)N1CCC(N2CCCC2)CC1 — remaining binding (EIF2AK4 S808G C-terminal kinase domain; binding; competition with immobilised ligand; 1 µM): 0.25%
O=C(NCCCC1CCCCC1)c1ccc(CNC(=O)c2cnn(-c3ccccc3)c2C(F)(F)F)cc1 — remaining binding (EIF2AK4 S808G C-terminal kinase domain; cell-free assay; competition with immobilised ligand; 0.1 µM): 100%
O=C(c1ccc(Nc2nccc(-c3cc4ccccc4s3)n2)cc1)N1CCC(N2CCCC2)CC1 — remaining binding (EIF2AK4 S808G C-terminal kinase domain; binding; competition with immobilised ligand; 1 µM): 5.2%
O=C(Nc1c[nH]nc1C(=O)NC1CCNCC1)c1cc(F)cc(F)c1 — remaining binding (EIF2AK4 S808G C-terminal kinase domain; binding; competition with immobilised ligand; 1 µM): 100%
CN(C)c1nccc(-c2cnn3ncccc23)n1 — remaining binding (EIF2AK4 S808G; binding; 1 µM): 100%
Cc1cnc(Nc2ccc(C(=O)N3CCC(N4CCCC4)CC3)cc2)nc1-c1cc2ccccc2s1 — remaining binding (EIF2AK4 S808G C-terminal kinase domain; binding; competition with immobilised ligand; 1 µM): 0%
F[C@@H]1CCN(c2nccc(-c3cnn4ncccc34)n2)C1 — remaining binding (EIF2AK4 S808G; binding; 1 µM): 63%
O=C(O)[C@H]1[C@H](Cn2nnc3ccccc3c2=O)CC[C@@H]1C(=O)c1ccc(OCCC2CCOCC2)cc1 — remaining binding (EIF2AK4 S808G C-terminal kinase domain; cell-free assay; competition with immobilised ligand; 1 µM): 55%
CN(C)c1ncc(F)c(-c2cnn3ncccc23)n1 — remaining binding (EIF2AK4 S808G; binding; 1 µM): 100%
Cn1nc(C(F)(F)F)cc1-c1cnc(N2CCc3cc(S(=O)(=O)Nc4c(F)cc(Cl)cc4F)cc(N4CCCC4=O)c32)nc1 — remaining binding (EIF2AK4 S808G C-terminal kinase domain; cell-free assay; competition with immobilised ligand; 1 µM): 100%
N[C@H]1CCN(c2nccc(-c3cnn4ncccc34)n2)C1 — remaining binding (EIF2AK4 S808G; binding; 1 µM): 100%
COc1cnc(Nc2cccc(S(N)(=O)=O)c2)nc1N1CCN(c2ccccc2)C(=O)C1 — remaining binding (EIF2AK4 S808G C-terminal kinase domain; binding; competition with immobilised ligand; 1 µM): 90%
CN(CCCC(F)(F)F)c1nccc(-c2cnn3ncccc23)n1 — remaining binding (EIF2AK4 S808G; binding; 1 µM): 99%
Nc1ncc2c(n1)-c1c([nH]c3ccc(C#CC4CC4)cc13)CCCC2 — remaining binding (EIF2AK4 S808G C-terminal kinase domain; binding; competition with immobilised ligand; 1 µM): 89%
